These results are taken from paper PMC4818746 (Annals of Clinical and Translational Neurology, 2016).

The structures appear in SMILES notation.

For series [1], the target named is T1, LRRK2-G2019S (Homo sapiens, UniProt Q5S007, G2019S). Briefly: Radiometric kinase assay, LRRK2-G2019S activity on MBP. The conditions noted are these: for reduction of p-MBP: G2019S on MBP, 2 μmol/L antioxidant, relative to vehicle control; for inhibition of p-MBP (in words): screen of 84 antioxidants, 2 μmol/L. Type of series: biochemical.
In a further series the target is LRRK2-WT (Homo sapiens, UniProt Q5S007). Briefly: Radiometric kinase assay, LRRK2-WT activity on MBP. Type of series: biochemical. The conditions noted are these: IC50 against LRRK2-WT, MBP substrate.
In series [2] the target is T1, LRRK2-G2019S. Briefly: Filter-binding kinase assay, G2019S activity on LRRKtide. It is filed as biochemical. In short, it runs like this: (§1)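 Recombinant LRRK2 G2019S (0.8 μg) with 5 μg synthetic peptide substrate, 10 μCi [γ32P]ATP and 1X kinase buffer in 40 μL, incubated at 30°C for 20 min. 10 μL of reaction spotted onto P81 phosphocellulose disks, washed twice in 75 mmol/L phosphoric acid, then counted by liquid scintillation. Reported as mean CPM ± SEM (n = 4) of phosphorylated peptide.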

In series [3] the target is T1, LRRK2-G2019S. Briefly: Filter-binding kinase assay, G2019S activity on PEPrx3. Type of series: biochemical. In short, it runs like this: as §1
In series [4] the test system is ddc‐GAL4‐hLRRK2 G2019S flies. Briefly: Oxidative state assays. It is filed as in vivo, Drosophila. The conditions noted are these: 10 μmol/L in food, relative fluorescence, control 31,756 ± 4142.
Series [5] deals with LRRK2 G2019S‐expressing transgenic flies. Briefly: Number of TH+ DA neurons in G2019S fly brains. It is filed as in vivo, Drosophila. The conditions noted are these: 10 μmol/L in diet; for increase in number of neurons in PPM3: 60 days posteclosion. Put shortly: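 G2019S transgenic flies (ddc-GAL4 driver) fed cornmeal food containing test compound at 10 μmol/L (DMSO) or plain food, at 25°C. Whole-mount adult brains dissected 60 days after eclosion and immunostained with rabbit anti-TH (1:200). DA neurons scored per cluster, including PPM3, by confocal microscopy. Given as mean count per cluster (n = 4; cohort of 20).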

The test system is the same in series [6]. Briefly: Climbing assay. The conditions noted are these: 10 μmol/L in diet. It is filed as in vivo, Drosophila.
For series [7] the following is noted: cited from earlier work.
For another series, the system named is dopaminergic neurons. The conditions noted are these: mouse; cited from earlier work.
The subject of series [8] is LRRK2 G2019S‐expressing transgenic flies. Briefly: Lifespan / survival of G2019S flies. It is filed as in vivo, Drosophila. The conditions noted are these: nonsignificant. Put shortly: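 ddc-GAL4-hLRRK2 G2019S flies raised at 25°C on cornmeal food, replaced every 2 days, either plain or with test compound in DMSO added at 10 μmol/L. Read-out is the percentage of surviving flies; n = 4 cohorts of 60.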

T1 sequence (Q5S007 whole entry G2019S): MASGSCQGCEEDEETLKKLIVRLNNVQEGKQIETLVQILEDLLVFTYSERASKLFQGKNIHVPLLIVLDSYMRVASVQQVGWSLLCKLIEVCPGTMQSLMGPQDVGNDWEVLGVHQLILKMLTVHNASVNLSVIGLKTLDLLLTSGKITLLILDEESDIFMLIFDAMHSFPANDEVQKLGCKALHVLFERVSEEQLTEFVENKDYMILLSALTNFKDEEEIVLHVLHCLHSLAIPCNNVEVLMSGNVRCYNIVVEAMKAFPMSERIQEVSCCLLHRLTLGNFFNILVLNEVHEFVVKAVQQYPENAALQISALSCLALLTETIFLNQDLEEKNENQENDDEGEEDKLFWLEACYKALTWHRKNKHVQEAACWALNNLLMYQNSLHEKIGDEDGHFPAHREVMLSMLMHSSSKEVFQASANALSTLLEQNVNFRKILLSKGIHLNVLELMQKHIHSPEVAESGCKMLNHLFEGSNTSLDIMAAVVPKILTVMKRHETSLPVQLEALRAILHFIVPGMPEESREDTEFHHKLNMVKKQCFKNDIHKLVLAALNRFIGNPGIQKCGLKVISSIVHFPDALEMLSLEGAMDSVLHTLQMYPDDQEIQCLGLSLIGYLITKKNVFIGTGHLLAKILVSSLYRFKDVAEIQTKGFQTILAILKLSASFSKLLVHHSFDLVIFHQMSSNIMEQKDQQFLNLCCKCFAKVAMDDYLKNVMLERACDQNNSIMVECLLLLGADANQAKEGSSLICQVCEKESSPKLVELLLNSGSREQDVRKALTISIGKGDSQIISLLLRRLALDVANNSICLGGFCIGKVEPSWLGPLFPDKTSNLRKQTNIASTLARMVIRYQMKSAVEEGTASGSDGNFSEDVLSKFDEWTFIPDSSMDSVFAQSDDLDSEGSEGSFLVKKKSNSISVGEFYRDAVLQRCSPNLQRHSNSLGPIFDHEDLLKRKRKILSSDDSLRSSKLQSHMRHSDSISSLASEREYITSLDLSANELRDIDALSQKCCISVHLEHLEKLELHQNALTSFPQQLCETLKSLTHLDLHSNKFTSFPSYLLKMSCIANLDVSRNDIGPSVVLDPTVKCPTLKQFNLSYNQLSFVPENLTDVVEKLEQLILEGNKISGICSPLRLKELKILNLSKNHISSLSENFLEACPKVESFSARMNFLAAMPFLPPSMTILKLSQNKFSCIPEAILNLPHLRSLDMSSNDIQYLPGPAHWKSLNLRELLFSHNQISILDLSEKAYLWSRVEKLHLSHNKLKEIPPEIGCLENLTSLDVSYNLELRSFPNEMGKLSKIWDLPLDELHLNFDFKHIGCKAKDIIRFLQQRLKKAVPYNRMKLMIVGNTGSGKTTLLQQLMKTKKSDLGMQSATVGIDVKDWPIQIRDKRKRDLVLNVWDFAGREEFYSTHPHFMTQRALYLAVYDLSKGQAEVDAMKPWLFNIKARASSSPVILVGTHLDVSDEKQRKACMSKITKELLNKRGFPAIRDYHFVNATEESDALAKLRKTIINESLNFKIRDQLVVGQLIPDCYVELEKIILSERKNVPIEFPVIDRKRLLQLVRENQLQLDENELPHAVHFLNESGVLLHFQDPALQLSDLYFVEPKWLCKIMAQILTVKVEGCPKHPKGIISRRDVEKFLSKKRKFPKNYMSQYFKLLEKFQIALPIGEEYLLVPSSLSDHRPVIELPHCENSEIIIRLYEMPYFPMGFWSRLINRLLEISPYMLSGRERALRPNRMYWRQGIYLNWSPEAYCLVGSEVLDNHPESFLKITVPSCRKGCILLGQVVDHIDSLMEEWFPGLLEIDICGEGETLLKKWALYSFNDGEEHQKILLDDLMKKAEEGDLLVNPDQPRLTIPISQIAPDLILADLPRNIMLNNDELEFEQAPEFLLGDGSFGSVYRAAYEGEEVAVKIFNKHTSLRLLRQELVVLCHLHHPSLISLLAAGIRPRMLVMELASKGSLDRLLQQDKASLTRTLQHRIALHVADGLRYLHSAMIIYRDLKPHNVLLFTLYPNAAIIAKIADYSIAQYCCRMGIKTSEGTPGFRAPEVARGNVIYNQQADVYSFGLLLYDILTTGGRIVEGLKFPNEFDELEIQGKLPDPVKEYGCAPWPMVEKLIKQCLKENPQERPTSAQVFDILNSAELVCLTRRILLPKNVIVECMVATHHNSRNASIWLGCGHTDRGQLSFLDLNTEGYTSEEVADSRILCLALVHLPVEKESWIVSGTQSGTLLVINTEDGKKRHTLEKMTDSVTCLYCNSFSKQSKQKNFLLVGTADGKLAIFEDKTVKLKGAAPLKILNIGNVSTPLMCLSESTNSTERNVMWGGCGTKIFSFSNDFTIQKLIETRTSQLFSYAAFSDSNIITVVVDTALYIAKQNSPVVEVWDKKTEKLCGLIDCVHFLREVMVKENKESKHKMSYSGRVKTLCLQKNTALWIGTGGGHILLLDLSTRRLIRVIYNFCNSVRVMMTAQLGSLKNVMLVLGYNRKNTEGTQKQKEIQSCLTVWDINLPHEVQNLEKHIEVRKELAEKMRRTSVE
Sequence of LRRK2-WT (Q5S007 whole entry): as the sequence (Q5S007 whole entry G2019S) above, with S2019G counted along it

For orientation: IC50 means the concentration needed to halve the response being measured. A lower IC50 goes with higher potency. `CC1=CC(=O)C(C(C)C)=CC1=O` [Thymoquinone]: the IC50 was 125 nM at LRRK2-G2019S [1] (IC50 against LRRK2-G2019S, MBP substrate) and 673 nM against LRRK2-WT. The “kinase activity toward LRRKtide (in words)” value at LRRK2-G2019S [2] is listed as “most significantly reduced”. Also, the “kinase activity toward PEPrx3 (in words)” value at LRRK2-G2019S [3] is “most significantly reduced”. Also, the “level of H2O2 in brain lysates” value in series [4] is listed as 18,445 ± 1229. For the same molecule, the “increase in number of neurons in PPM3” value in series [5] was “up to 55%”. The “increase in climbing scores” value in series [6] is recorded as at most 17%. Also, the “crossing of the blood–brain barrier” value in series [7] is “readily cross the blood–brain barrier”. Besides, the “protection of dopaminergic neurons against MPP+” value in the series on dopaminergic neurons is recorded as “protect dopaminergic neurons against MPP+”.
For the molecule `Cc1c(O)cc2c(c1C)O[C@](C)(CCC[C@H](C)CCC[C@H](C)CCCC(C)C)CC2` [γ‐Tocopherol], at LRRK2-G2019S [1], the “reduction of p-MBP” value is recorded as ~ 90%.
For `CN[C@@H]1C[C@H]2O[C@@](C)([C@@H]1OC)n1c3ccccc3c3c4c(c5c6ccccc6n2c5c31)C(=O)NC4` [Staurosporine], the “LRRK2 kinase activity (in words)” value at LRRK2-G2019S [1] (10^−3 and 10^−1 μmol/L staurosporine, Fig. 1C) is “reduced kinase activity”.
Turning to `O=c1ccc2cc(O)c(O)cc2o1` [Esculetin], the “kinase activity toward LRRKtide (in words)” value at LRRK2-G2019S [2] is listed as “most significantly reduced”. The “kinase activity toward PEPrx3 (in words)” value on LRRK2-G2019S [3] is recorded as “most significantly reduced”. Further, in series [4], the “level of H2O2 in brain lysates” value was 20,220 ± 1909. The “increase in number of neurons in PPM3” value in series [5] is reported as “up to 55%”. Besides, the “crossing of the blood–brain barrier” value in series [7] is given as “readily cross the blood–brain barrier”. Further, the “protection of dopaminergic neurons against MPP+” value with dopaminergic neurons was “protect dopaminergic neurons against MPP+”.
In the case of `O=c1cc(-c2ccccc2)oc2cc(O)c(O)c(O)c12` [Baicalein], the “kinase activity toward LRRKtide (in words)” value on LRRK2-G2019S [2] is “most significantly reduced”. The “kinase activity toward PEPrx3 (in words)” value at LRRK2-G2019S [3] is “most significantly reduced”.
`Oc1cc(O)cc(/C=C/c2ccc(O)c(O)c2)c1` [Piceatannol]: the “kinase activity toward LRRKtide (in words)” value at LRRK2-G2019S [2] is “most significantly reduced”. The “kinase activity toward PEPrx3 (in words)” value on LRRK2-G2019S [3] is “most significantly reduced”. The “level of H2O2 in brain lysates” value in series [4] is given as 20,061 ± 2910. Besides, the “increase in number of neurons in PPM3” value in series [5] is on record as “up to 55%”. For the same molecule, the “increase in climbing scores” value in [6] is “up to 22%”.
For the molecule `CC(C)(Sc1cc(C(C)(C)C)c(O)c(C(C)(C)C)c1)Sc1cc(C(C)(C)C)c(O)c(C(C)(C)C)c1` [Probucol], the “inhibition of p-MBP (in words)” value on LRRK2-G2019S [1] was “Weak or noninhibitory”. For the same molecule, in series [5], the “viability of TH+ neurons (in words)” value was “did not improve”. Moreover, the decrease in lifespan in series [8] is recorded as 11%.
Consider `CC1=C(/C=C/C(C)=C/C=C/C(C)=C/C=C/C=C(C)/C=C/C=C(C)/C=C/C2=C(C)CCCC2(C)C)C(C)(C)CCC1` [β-carotene], for which the “inhibition of p-MBP (in words)” value on LRRK2-G2019S [1] is recorded as “Weak or noninhibitory”.
As to `O=C(/C=C/c1ccc(O)c(O)c1)O[C@H](Cc1ccc(O)c(O)c1)C(=O)O` [Rosmarinic acid], the “kinase activity toward LRRKtide (in words)” value on LRRK2-G2019S [2] is on record as “most significantly reduced”. For the same molecule, the “kinase activity toward PEPrx3 (in words)” value at LRRK2-G2019S [3] was “most significantly reduced”.
`N[C@@H](CCC(=O)N[C@@H](CS)C(=O)NCC(=O)O)C(=O)O` [Glutathione]: the “inhibition of p-MBP (in words)” value at LRRK2-G2019S [1] is “Weak or noninhibitory”.
As to `COc1cc(/C=C/C(=O)CC(=O)/C=C/c2ccc(O)c(OC)c2)ccc1O` [Curcumin], the “reduction of p-MBP” value on LRRK2-G2019S [1] was ~ 90%.
Still for that read-out and setting: the result for `CCCCCCCCOC(=O)/C=C/c1ccc(O)c(O)c1` [n-Octyl caffeate] reads ~ 90%.
Take `Cc1cc2c(C(C)C)c(O)c(O)c(C=O)c2c(O)c1-c1c(C)cc2c(C(C)C)c(O)c(O)c(C=O)c2c1O` [Gossypol]: at LRRK2-G2019S [2], the “kinase activity toward LRRKtide (in words)” value is listed as “most significantly reduced”. For the same molecule, the “kinase activity toward PEPrx3 (in words)” value on LRRK2-G2019S [3] was “most significantly reduced”.
